The values that follow come from ChEMBL document CHEMBL1128427, “Novel inhibitors of the nuclear factor of activated T cells (NFAT)-mediated transcription of beta-galactosidase: potential immunosuppressive and antiinflammatory agents” (J Med Chem, 1995).

Each structure is given as a SMILES string.

Test [1] can be described thus: Inhibition of nuclear factor of activated T-cells (NFAT) mediated transcription of beta-galactosidase in J.NFATZ.1 cells. The format is functional, cell-based, T-cell.
Test [2] relates to Jurkat. Kind of test: Binding affinity was measured on jurkat cell membrane using [3H3C] as radioligand. The format is functional, cell membranes, Homo sapiens.
Test [3] concerns Jurkat. The experiment in a line: Binding affinity was measured on jurkat cell membrane using [3H3C] as radioligand. In kind it is functional, cell membranes, Homo sapiens.
In test [4] the test system is Jurkat. Kind of test: Inhibition of beta-galactosidase as expression in J.NFATZ.1 cells at 10 uM mediated by nuclear factor of activated T-cells transcription. The format is functional.
In test [5] the test system is Jurkat. The experiment in a line: Concentration required to inhibit nuclear factor of activated T-cells mediated transcription of beta-galactosidases expression in J.NFATZ.1 cells; Not active. The format is functional, cell-based. A digest of the protocol: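 J.NFATZ.1 cells, 1.25×10^5 per well, were stimulated with PMA (2 ng/mL final) and ionomycin (25 μM final) in the presence of compound (0.1% DMSO final). Incubation 5 h at 37 °C. Cells were lysed and incubated 1 h at 37 °C with 4-methylumbelliferyl β-D-galactoside (10 μg/mL final, pH 7.8). Fluorescence read at […]. IC50 obtained by four-parameter logistic fit.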

In turn, `CC(C)Cn1c(=O)n(C)c(=O)c2cn(C3Cc4cccc5cccc3c45)cc21` (centres undefined) yielded an IC50 in test [1] (T-cell) of 8 nM.
`CCCCOc1ccc(Cn2cc3c(=O)n(C)c(=O)n(CC(C)C)c3c2)cc1`: in test [1] (T-cell), half-maximal inhibition (IC50) was put at 190 nM.
`CC(C)Cn1c(=O)n(C)c(=O)c2cn(Cc3ccccc3Cl)cc21` showed a Ki in the test with Jurkat [2] of 122 nM. Further, the IC50 in test [1] (T-cell) was 260 nM.
Regarding `CSc1c2c(=O)n(C)c(=O)n(CC(C)C)c2cn1Cc1cccc2ccccc12`, in test [1] (T-cell), it took 89 nM to reach half-maximal inhibition (IC50).
Molecule `CC(C)Cn1c(=O)n(C)c(=O)c2cn(C(c3ccccc3)c3ccccc3)cc21` came in with an IC50 in test [1] (T-cell) of 1460 nM. Compared with the last molecule, the IC50 is about 16-fold higher.
As to `COc1ccc(Cn2cc3c(c2CN2CCOCC2)c(=O)n(C)c(=O)n3CC(C)C)cc1`, the Ki in the test with Jurkat [3] was 315 nM. In test [1] (T-cell), this molecule came in with an IC50 of 800 nM.
`COC(=O)c1ccc(CNc2ccc3c(c2)c(=O)n(C)c(=O)n3CC(C)C)cc1` had an Inhibition in the test on Jurkat [4] of 35%.
In test [1] (T-cell), `COc1cccc(Cn2cc3c(=O)n(C)c(=O)n(CC(C)C)c3c2)c1` displayed an IC50 of 275 nM. This counts as sub-micromolar.
On to `CC(C)Cn1c(=O)n(C)c(=O)c2cn([C@H](C)c3ccccc3)cc21`, for which, in the test on Jurkat [3], the Ki turned out to be 562 nM. Moreover, in test [1] (T-cell), the IC50 was found to be 1200 nM.
The molecule `CC(C)Cn1c(=O)n(C)c(=O)c2cc(OCc3ccccc3)ccc21` had an IC50 in test [1] (T-cell) of 2500 nM. This lies in the single-digit micromolar range.
For `CNC(=O)CCCn1c(=O)c2cn(Cc3cccc4ccccc34)cc2n(CC(C)C)c1=O`, the IC50 entry with Jurkat [5] is reported as “Not Active”.
On to `COc1ccc(Cn2cc3c(c2SC)c(=O)n(C)c(=O)n3CC(C)C)cc1`, for which affinity with Jurkat [3] was put at a Ki of 305 nM. This molecule also came in with an IC50 in test [1] (T-cell) of 360 nM.
In the case of `CC(C)Cn1c(=O)n(C)c(=O)c2cn(Cc3ccc(Cl)cc3)cc21`, the IC50 in test [1] (T-cell) amounted to 435 nM. In other words, the sub-micromolar range.
`CC(C)Cn1c(=O)n(C)c(=O)c2ccc(OCc3ccccc3)cc21`: in test [1] (T-cell), the IC50 was determined as 2050 nM.
As to `CC(C)Cn1c(=O)n(C)c(=O)c2cn(Cc3cccc4ccccc34)cc21`, the Ki in the test with Jurkat [2] came out at 23 nM. Also, the midpoint of inhibition in test [1] (T-cell), the IC50, lay at 26 nM.
In test [1] (T-cell), `CCn1c(=O)c2cn(Cc3cccc4ccccc34)cc2n(CC(C)C)c1=O` came in with an IC50 of 90 nM. That is a double-digit nanomolar value.
As to `CC(C)Cn1c(=O)n(C)c(=O)c2cc(CCc3ccccc3)ccc21`, in test [1] (T-cell), the IC50 was found to be 4030 nM.
The molecule `COc1ccccc1Cn1cc2c(=O)n(C)c(=O)n(CC(C)C)c2c1` had a Ki in the test on Jurkat [2] of 170 nM. The molecule also yielded an IC50 in test [1] (T-cell) of 275 nM.
`CCn1c(=O)n(C)c(=O)c2cn(Cc3cccc4ccccc34)cc21` registered an IC50 in test [1] (T-cell) of 440 nM.
On the same count and under the same terms, in the case of `CC(C)Cn1c(=O)n(C)c(=O)c2cc3c(cc21)O[C@H](c1ccccc1)O3` it was 2250 nM; in that of `Cn1c(=O)c2cn(Cc3cccc4ccccc34)cc2n(CC2CC2)c1=O`, 140 nM.
As for `CC(O)Cn1c(=O)n(C)c(=O)c2cn(Cc3cccc4ccccc34)cc21` (centres undefined), the Ki in the test with Jurkat [3] was determined as 697 nM. This molecule also returned an IC50 in test [1] (T-cell) of 3950 nM.
As to `Cc1c2c(cn1Cc1cccc3ccccc13)c(=O)n(C)c(=O)n2CC(C)C`, it took 150 nM to reach half-maximal inhibition in test [1] (T-cell) (IC50). This counts as sub-micromolar.
For `COc1ccc(Cn2cc3c(=O)n(C)c(=O)n(CC(C)C)c3c2)cc1OC`, the IC50 in test [1] (T-cell) was 378 nM.
The molecule `CC(C)Cn1c(=O)n(C)c(=O)c2cn([C@@H](C)c3ccccc3)cc21` registered a Ki in the test with Jurkat [3] of 301 nM. Moreover, 1300 nM corresponded to half-maximal inhibition in test [1] (T-cell) (IC50).
In turn, `CC(C)Cn1c(=O)n(C)c(=O)c2cn(Cc3ccc4ccccc4c3)cc21` showed a Ki in the test on Jurkat [2] of 29.4 nM. This molecule had an IC50 in test [1] (T-cell) of 75 nM.
In the test on Jurkat [4], `CC(C)Cn1c(=O)n(C)c(=O)c2cc(NCc3ccc(C(=O)O)cc3)ccc21` showed an Inhibition of 30%.
In the test on Jurkat [3], `CC(C)n1c(=O)n(C)c(=O)c2cn(Cc3cccc4ccccc34)cc21` showed a Ki of 15.3 nM. In test [1] (T-cell), this molecule showed an IC50 of 21.5 nM.
`CSc1ccc(Cn2cc3c(=O)n(C)c(=O)n(CC(C)C)c3c2)cc1`: it took 260 nM to reach half-maximal inhibition in test [1] (T-cell) (IC50).
Same read-out and setting: in the case of `Cn1c(=O)c2cn(Cc3cccc4ccccc34)cc2n(CC2CCCCC2)c1=O` it was 1210 nM.
As for `CC(C)Cn1c(=O)n(C)c(=O)c2c(SCCCO)n(Cc3cccc4ccccc34)cc21`, in the test with Jurkat [3], the Ki was 1.1 nM. Further, in test [1] (T-cell), the IC50 amounted to 6 nM.
In test [1] (T-cell), `CC(C)Cn1c(=O)[nH]c(=O)c2cn(Cc3cccc4ccccc34)cc21` gave an IC50 of 3000 nM.
On the same count and under the same terms, in the case of `CC(C)CCn1c(=O)n(C)c(=O)c2cn(Cc3cccc4ccccc34)cc21` it was 815 nM.
For `CC(C)Cn1c(=O)n(C)c(=O)c2cc(NCc3ccccc3)ccc21`, in test [1] (T-cell), the IC50 is 4470 nM.
In the case of `CC(C)Cn1c(=O)[nH]c(=O)c2cn(C3Cc4cccc5cccc3c45)cc21` (centres undefined), the Ki in the test with Jurkat [3] came out at 454 nM. The molecule also yielded a 50% inhibitory concentration (IC50) in test [1] (T-cell) of 660 nM.
Regarding `CC(C)Cn1c(=O)n(C)c(=O)c2cn(Cc3ccccc3F)cc21`, the IC50 in test [1] (T-cell) is 630 nM. This counts as sub-micromolar.
In test [1] (T-cell), `CC(C)Cn1c(=O)n(C)c(=O)c2cn(Cc3ccc(O)cc3)cc21` showed an IC50 of 640 nM.
Consider `CC(C)Cn1c(=O)n(C)c(=O)c2cc3c(cc21)O[C@](C)(c1ccccc1)O3`, for which, in test [1] (T-cell), the IC50 came to 4480 nM.
Regarding `Cc1ccc(Cn2cc3c(=O)n(C)c(=O)n(CC(C)C)c3c2)cc1`, 320 nM corresponded to half-maximal inhibition in test [1] (T-cell) (IC50).
Take `COc1ccc(Cn2cc3c(=O)n(C)c(=O)n(CC(C)C)c3c2)cc1`: half-maximal inhibition in test [1] (T-cell) (IC50) was put at 240 nM.
The same measure, in the same setting: in the case of `CC(C)Cn1c(=O)n(C)c(=O)c2cn(Cc3ccc(C(F)(F)F)cc3)cc21` it was 1300 nM; in that of `CC(C)Cn1c(=O)n(C)c(=O)c2cn(Cc3ccccc3)cc21`, 870 nM.
`COc1cccc(Cn2cc3c(=O)n(C)c(=O)n(CC(C)C)c3c2)c1OC` displayed an IC50 in test [1] (T-cell) of 224 nM.
Take `CC(C)Cn1c(=O)n(C)c(=O)c2cn(Cc3cccc(Cl)c3Cl)cc21`: the IC50 in test [1] (T-cell) turned out to be 1200 nM.
Molecule `CC(C)Cn1c(=O)n(C)c(=O)c2ccc(NCc3ccccc3)cc21` displayed an Inhibition with Jurkat [4] of 40%.
In the test on Jurkat [4], `CC(C)Cn1c(=O)n(C)c(=O)c2cc(NCc3ccc(C(C)(C)C)cc3)ccc21` registered an Inhibition of 34%.
The molecule `COc1ccc(Cn2cc3c(=O)n(C)c(=O)n(CC(C)C)c3c2)cc1I` yielded an IC50 in test [1] (T-cell) of 166 nM. This counts as sub-micromolar.
In the case of `COc1ccc(Cn2cc3c(=O)n(C)c(=O)n(CC(C)C)c3c2)c(OC)c1`, in the test with Jurkat [3], the Ki stood at 88 nM. Moreover, in test [1] (T-cell), the IC50 was found to be 310 nM.
In the case of `CC(C)Cn1c(=O)n(C)c(=O)c2cn(C3CCc4ccccc43)cc21` (centres undefined), the IC50 in test [1] (T-cell) worked out at 186 nM.
As to `CC(C)Cn1c(=O)n(C)c(=O)c2cn(Cc3ccc(O)c(I)c3)cc21`, in test [1] (T-cell), the IC50 is 89 nM.
`CC(C)Cn1c(=O)n(C)c(=O)c2cn(C3Cc4ccccc4C3)cc21` showed a Ki in the test with Jurkat [3] of 4.8 nM. In test [1] (T-cell), this molecule showed an IC50 of 312 nM.
For the molecule `CC(C)Cn1c(=O)n(C)c(=O)c2cc(NCc3ccccc3F)ccc21`, the concentration for half-maximal inhibition (IC50) in test [1] (T-cell) was 1320 nM.
Take `CCC(C)n1c(=O)n(C)c(=O)c2cn(C3Cc4cccc5cccc3c45)cc21` (stereo in doubt; 5g3): the concentration for half-maximal inhibition (IC50) in test [1] (t-cell) stood at 17 nM.
In turn, `CCC(C)n1c(=O)n(C)c(=O)c2cn(C3Cc4cccc5cccc3c45)cc21` (stereo in doubt; 5g4) gave an IC50 in test [1] (t-cell) of 48 nM. Against the preceding molecule, the IC50 is about 2.8-fold higher.
In turn, `CCC(C)n1c(=O)n(C)c(=O)c2cn(C3Cc4cccc5cccc3c45)cc21` (stereo in doubt; 5g) yielded an IC50 in test [1] (t-cell) of 5.4 nM. This IC50 is about 8.9-fold lower than that of the molecule before.
